Bioassay records deposited in PubChem BioAssay by Johns Hopkins Ion Channel Center.
Rows were chosen to be rich in hits. Some 2.3% of all compounds tested hit in one or more screens of this group.
TRPC6 act: mouse TRPC6 channel activation. Q61143. HEK293-TRPC6 membrane potential dye fluorescence; active compounds read high. B-score at 10 µM. 310,000 compounds, 0.13% hits;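 active means B-score of the integrated fluorescence ratio above library mean plus 3 SD, and starting fluorescence ratio within library mean plus 5 SD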;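 further: higher score means more depolarization so channel activation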
Target sequence (Q61143 whole entry, looked up): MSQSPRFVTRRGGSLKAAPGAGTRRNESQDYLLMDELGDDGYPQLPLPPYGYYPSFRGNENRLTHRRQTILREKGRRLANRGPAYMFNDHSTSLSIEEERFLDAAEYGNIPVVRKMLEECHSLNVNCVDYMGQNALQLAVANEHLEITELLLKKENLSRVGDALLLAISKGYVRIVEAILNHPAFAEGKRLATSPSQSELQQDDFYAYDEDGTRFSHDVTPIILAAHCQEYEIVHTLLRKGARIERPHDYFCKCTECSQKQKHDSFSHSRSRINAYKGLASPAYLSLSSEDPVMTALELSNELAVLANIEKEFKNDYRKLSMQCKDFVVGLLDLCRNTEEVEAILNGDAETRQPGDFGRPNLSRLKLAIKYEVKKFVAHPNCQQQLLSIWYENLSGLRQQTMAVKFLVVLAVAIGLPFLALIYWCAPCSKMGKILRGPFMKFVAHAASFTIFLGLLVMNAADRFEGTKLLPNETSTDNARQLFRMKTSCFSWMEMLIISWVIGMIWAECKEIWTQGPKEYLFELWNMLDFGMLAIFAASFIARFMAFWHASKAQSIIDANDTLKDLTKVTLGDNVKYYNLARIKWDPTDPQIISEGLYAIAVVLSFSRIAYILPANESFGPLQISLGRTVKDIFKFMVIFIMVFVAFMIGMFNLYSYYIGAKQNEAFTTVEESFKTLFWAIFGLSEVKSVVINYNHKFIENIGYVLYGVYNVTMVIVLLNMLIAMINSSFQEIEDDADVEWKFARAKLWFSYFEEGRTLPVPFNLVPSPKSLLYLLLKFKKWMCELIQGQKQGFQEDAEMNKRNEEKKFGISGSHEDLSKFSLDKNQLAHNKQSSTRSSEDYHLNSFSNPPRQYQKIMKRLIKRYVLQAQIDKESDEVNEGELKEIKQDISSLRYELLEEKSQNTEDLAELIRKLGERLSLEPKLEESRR
TRPC4 block: blocks the mouse TRPC4 cation channel. Q9QUQ5. B-score at 10 µM. 300,000 compounds, 0.39% hits. HEK293 TRPC4beta/mu-opioid, DAMGO-evoked Fluo4 calcium flux; active compounds read low;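 active means B-score over 3 SD under the library average, no early fluorescence shift, positive overall ratio signal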
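test system = HEK293 cells with stable TRPC4beta plus mu-opioid receptor expression | detection = Fluo4 Ca2+ flux fluorescence | read-out = integrated fluorescence ratio relative to baseline, converted to per-well B score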
TRPC6 inhibitor: mouse TRPC6 channel inhibition. AID 2553. B-score at 10 µM. 310,000 compounds, 1.1% hits. HEK293-TRPC6, membrane potential dye, ACh-evoked depolarization; active compounds read low;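 active means B-score under library mean minus 3 SD, initial fluorescence not abnormally high, positive integrated signal ratio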;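 further: B-score derived from integrated fluorescence ratio over the kinetic read; more negative B-score means stronger inhibition of depolarization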
TRPC4 PAM: TRPC4 (mouse) allosteric potentiation | HEK293 TRPC4beta/mu-opioid, DAMGO EC20, Fluo-4 Ca2+ flux; active compounds read high | 310,000 compounds, 0.42% hits | B-score at 10 µM | Q9QUQ5;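 active means B-score of calcium response area above 5 SD of library B-scores, with initial fluorescence ratio within 5 SD of library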;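 further: B-score of integrated fluorescence ratio over time as area under calcium response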
TRPC4 agonist: activators of mouse TRPC4 channel. 310,000 compounds, 0.49% hits. Q9QUQ5. B-score at 10 µM. HEK293 TRPC4beta/mu-opioid, Fluo4 calcium fluorescence; active compounds read high. AID 2237;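 active means B-score above 5 SD of library B-scores, and initial fluorescence ratio not above library mean plus 5 SD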;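 further: positive B-score marks a calcium rise read as TRPC4 activation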
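Material: TRPC4beta and mu-opioid receptor HEK293 stable cells | Incubation: 45 min room-temperature Fluo4 loading, 110 s read | Detection: Kinetic Fluo4 calcium fluorescence | Measure: Integrated baseline-normalised fluorescence ratio, converted to per-well B score | Benchmarks: Low control buffer alone, high control maximal DAMGO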
Starred values were filed as active, the others as inactive; i = inactive; . = no result shown.

SMILES	TRPC6 act	TRPC4 block	TRPC6 inhibitor	TRPC4 PAM	TRPC4 agonist
Cc1cccn2c(=O)c3cc(C#N)c(=NC(=O)c4cccs4)n(CC(C)C)c3nc12	i	i	i	i	i
Cc1ccn2c(CNCCCn3cccn3)c(C(=O)N3CCCCCC3)nc2c1	i	-7*	i	i	i
OCCC1CN(Cc2nc3ccccc3s2)CCN1CCc1ccccc1 (stereo not given)	i	i	i	i	60*
COC(=O)CC(N)c1ccc(Br)cc1 (stereo not given)	i	i	i	i	i
Cc1cccc(/C(N)=N/OC(=O)COc2ccc(Cl)cc2)c1	i	i	i	i	i
CCN1CCN(c2ccc(S(=O)(=O)N3CCCCC3)cc2NC(=O)c2cc3ccccc3o2)CC1	i	i	i	18*	i
CCc1ccc(NC(=S)N(CCCN2CCN(C)CC2)Cc2cccs2)cc1	i	i	i	10*	i
CC(=O)N1CCN(C(=O)c2cc(=O)c3ccccc3o2)CC1	i	i	i	i	i
C=CCn1c(=N)c(C(=O)NCCCOC)cc2c(=O)n3ccccc3nc21	i	i	i	i	i
COc1ccc(CNC(=O)Cn2nc(C)c3c(C)n(-c4ccc(C)cc4)nc3c2=O)cc1OC	i	i	i	i	i
CN(C)CCC(O)(c1ccccc1)c1ccccc1	i	i	i	i	i
COc1ccc(CN2CCN(CC(O)Cn3c4ccccc4c4ccccc43)CC2)cc1 (stereo not given)	i	i	i	i	79*
O=C(N/N=C\c1ccc(Br)o1)C1COc2ccccc2O1 (stereo not given)	i	i	i	i	i
CC(=C/c1ccccc1)/C=N/n1c(-c2ccncc2)n[nH]c1=S	i	i	i	15*	i
CCCCn1cnc2c(c(-c3ccccc3)c(-c3ccccc3)n2Cc2ccco2)c1=N	i	i	-7.5*	i	i
Cc1ccc(C(=O)NC(=S)NNC(=O)c2ccccc2[N+](=O)[O-])cc1	i	i	i	i	53*
COc1ccc2nc3cc(Cl)ccc3c(Nc3cc(CN4CCCC4)c(O)c(CN4CCCC4)c3)c2n1	i	i	-6.6*	i	i
CN(CCc1ccccn1)C1CC(=O)N(c2ccc(Cl)cc2)C1=O (stereo not given)	i	i	i	i	148*
CN(C)c1ccc(N=Nc2ccccc2C(=O)OCC(=O)N(C)C2CCCCC2)cc1	i	i	i	11*	i
CCCNCC(O)Cn1c2ccccc2n2c(=O)cc(C)c(C#N)c12 (stereo not given)	i	i	i	i	i
COCC(C)N1CCC(Oc2ccc(C(=O)N3CCCC3)cc2)CC1 (stereo not given)	i	i	i	i	i
COc1ccc(N2CCc3c(C)nc4c(OC)cc(OC)cc4c32)c(OC)c1	i	i	i	i	i
CCCCN(CC)CCCNC(=S)Nc1ccc2nc(N3CCN(CC)CC3)cc(C)c2c1	i	i	i	i	71*
Clc1ccc(OCCn2ccnc2)cc1Cl	i	i	i	14*	57*
Cc1ccc(NC(=O)CSC2=NN3CCCC(=O)N=C3S2)cc1Cl	i	i	i	i	i
SMILES	TRPC6 act	TRPC4 block	TRPC6 inhibitor	TRPC4 PAM	TRPC4 agonist
CN(C)C(CNc1ncnc2sc3c(c12)CCCCC3)c1ccco1 (stereo not given)	i	i	i	i	76*
COc1ccc(Oc2nc(-c3ccccn3)ncc2OC)cc1	i	i	i	i	i
CC1CC(C)CN(S(=O)(=O)c2ccc(C(=O)N(c3ccccn3)C3CCCCC3)cc2)C1 (stereo not given)	i	-6*	i	i	i
COc1ccc(-c2noc(N3CCC(C(=O)NCCCN4CCCC(C)C4)CC3)n2)cc1 (stereo not given)	i	i	i	10*	i
COc1ccccc1C(=O)Nc1ccc2c(c1)CCCN2C(=O)c1cccs1	i	-6*	i	i	i
O=C(NC(=S)NNC(=O)[C@H]1C[C@@H]1c1ccccc1)c1cccc(F)c1	i	i	i	i	211*
CCn1cc(/C=C(\NC(=O)c2ccc(OC)c(OC)c2)C(=O)N2CCN(C)CC2)c2ccccc21	i	i	i	i	i
COc1ccc2[nH]c3c(c2c1)CCNC3c1ccc([N+](=O)[O-])o1 (stereo not given)	i	i	i	i	i
CCOc1cc(/C=N/NC(=O)CN2CCCCC2)ccc1OCc1cccc(Cl)c1	i	i	i	11*	i
CCOc1ccc2nc(C)cc(Nc3ccc(N4CCOCC4)cc3)c2c1	i	i	i	i	i
CN1CCN(Cc2cn[nH]c2-c2ccc(F)cc2F)[C@@H](c2ccccc2)C1	i	-5*	i	i	i
COc1cccc(NC(=O)Nc2nc(-c3ccc(OC)c(OC)c3)cs2)c1	i	i	i	i	i
COc1ccccc1-c1cc(C(=O)N2CCN(c3ccccc3OC)CC2)no1	i	-6*	i	i	i
COC(=O)c1sccc1NC(=S)N1CCN(C)CC1	i	i	i	i	50*
CS(=O)(=O)N1CCN(c2ccccc2NC(=O)c2ccc(Cl)cc2)CC1	i	i	i	i	i
CCOc1ccccc1C(=O)NC1CC2CCCC(C1)N2Cc1ccc(C)cc1 (stereo not given)	i	i	i	i	i
Cc1cc(Cl)cc(C)c1OCCCCn1ccnc1	i	i	i	i	106*
CSc1nc(NCc2ccco2)c2c3c(sc2n1)CN(C)CC3	i	.	i	i	64*
COc1cc(OC)cc(-c2nnc(NC(=O)c3ccc4c(c3)OCCO4)o2)c1	i	i	i	i	i
Cc1cc(/C=N/n2c(COc3ccccc3C)nc3ccccc3c2=O)c(O)c([N+](=O)[O-])c1	i	i	i	i	i
Cc1ccc(C(C(=O)NC(C)(C)C)N(C(=O)CCC(=O)Nc2ccccn2)c2ccccc2F)cc1 (stereo not given)	i	-8*	i	i	i
COc1ccc(CN2CCC(n3nccc3NC(=O)CCOc3ccccc3)CC2)cc1C	i	i	i	i	i
Cc1cc(N2CCC(C)CC2)nc(NCc2ccccc2)n1	i	-6*	i	16*	i
C/C(N)=C(/C#N)C(=O)COC(=O)c1ccncc1	i	i	i	i	i
O=C(NCc1ccc2c(c1)CCO2)Nc1cccc(C(F)(F)F)c1	i	i	i	i	i
